Tested on: HEK-293T
Test: Multiplex assay against HEK293T;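 on Population Tubulin-Different-Phenotype (%): share of the cells with healthy nuclei that show this phenotype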
Assay type: toxicity, cell-based
Conditions: human
Method in brief: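 Values for tubulin, mitochondrial-mass and membrane-permeability phenotypes are per cents of cells with healthy nuclei. These cells were identified by CellPathfinder machine-learning gating of live cells that had been stained at seeding with Hoechst33342, BioTracker Green Microtubule Cytoskeleton Dye, MitoTracker Red and Annexin V Alexa Fluor 680 and imaged on a CQ1 microscope at 37°C and 5% CO2 after compound addition. The gating first set Hoechst high-intensity objects apart from normal cells, then split normal cells into healthy, pyknosed or fragmented nuclei, and pyknosed cells into mitotic or apoptotic.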

[1] = 12 h, 1 µM, compound concentration 1 uM, replicate 1
[2] = 12 h, 1 µM, compound concentration 1 uM, replicate 2
[3] = 12 h, 10 µM, compound concentration 10 uM, replicate 1
[4] = 12 h, 10 µM, compound concentration 10 uM, replicate 2
[5] = 24 h, 1 µM, compound concentration 1 uM, replicate 1
[6] = 24 h, 1 µM, compound concentration 1 uM, replicate 2
[7] = 24 h, 10 µM, compound concentration 10 uM, replicate 1
[8] = 24 h, 10 µM, compound concentration 10 uM, replicate 2
[9] = 48 h, 1 µM, compound concentration 1 uM, replicate 1
[10] = 48 h, 1 µM, compound concentration 1 uM, replicate 2
[11] = 48 h, 10 µM, compound concentration 10 uM, replicate 1
[12] = 48 h, 10 µM, compound concentration 10 uM, replicate 2

CCCS(=O)(=O)c1nc(NC2CC2)cc(-c2ccc3c(ccn3C3CC(C)(C)NC(C)(C)C3)c2)n1
Population Apoptotic (%) [1]: 58% | Population Fragmented Nuclei (%) [1]: 8% | Population Healthy Nuclei (%) [1]: 37% | Population Hoechst High Intensity Objects (%) [1]: 13% | Population Membrane Permeable-Phenotype (%) [1]: 4% | Population Mitochondria Different-Phenotype (%) [1]: 86% | Population Mitotic Cells (%) [1]: 41% | Population Normal (%) [1]: 86% | Population Pyknosed Nuclei (%) [1]: 53% | Population Tubulin-Different-Phenotype (%) [1]: 80% | Total Cell Count [1]: 351 | Population Apoptotic (%) [2]: 18% | Population Fragmented Nuclei (%) [2]: 11% | Population Healthy Nuclei (%) [2]: 24% | Population Hoechst High Intensity Objects (%) [2]: 7% | Population Membrane Permeable-Phenotype (%) [2]: 12% | Population Mitochondria Different-Phenotype (%) [2]: 51% | Population Mitotic Cells (%) [2]: 81% | Population Normal (%) [2]: 92% | Population Pyknosed Nuclei (%) [2]: 64% | Population Tubulin-Different-Phenotype (%) [2]: 45% | Total Cell Count [2]: 137 | Population Apoptotic (%) [3]: 65% | Population Fragmented Nuclei (%) [3]: 63% | Population Healthy Nuclei (%) [3]: 3% | Population Hoechst High Intensity Objects (%) [3]: 9% | Population Membrane Permeable-Phenotype (%) [3]: 16% | Population Mitochondria Different-Phenotype (%) [3]: 16% | Population Mitotic Cells (%) [3]: 34% | Population Normal (%) [3]: 90% | Population Pyknosed Nuclei (%) [3]: 33% | Population Tubulin-Different-Phenotype (%) [3]: 16% | Total Cell Count [3]: 650 | Population Apoptotic (%) [4]: 74% | Population Fragmented Nuclei (%) [4]: 24% | Population Healthy Nuclei (%) [4]: 1% | Population Hoechst High Intensity Objects (%) [4]: 10% | Population Membrane Permeable-Phenotype (%) [4]: 0% | Population Mitochondria Different-Phenotype (%) [4]: 100% | Population Mitotic Cells (%) [4]: 25% | Population Normal (%) [4]: 89% | Population Pyknosed Nuclei (%) [4]: 74% | Population Tubulin-Different-Phenotype (%) [4]: 100% | Total Cell Count [4]: 274 | Population Apoptotic (%) [5]: 60% | Population Fragmented Nuclei (%) [5]: 10% | Population Healthy Nuclei (%) [5]: 37% | Population Hoechst High Intensity Objects (%) [5]: 14% | Population Membrane Permeable-Phenotype (%) [5]: 2% | Population Mitochondria Different-Phenotype (%) [5]: 79% | Population Mitotic Cells (%) [5]: 39% | Population Normal (%) [5]: 85% | Population Pyknosed Nuclei (%) [5]: 52% | Population Tubulin-Different-Phenotype (%) [5]: 80% | Total Cell Count [5]: 345 | Population Apoptotic (%) [6]: 31% | Population Fragmented Nuclei (%) [6]: 11% | Population Healthy Nuclei (%) [6]: 34% | Population Hoechst High Intensity Objects (%) [6]: 7% | Population Membrane Permeable-Phenotype (%) [6]: 11% | Population Mitochondria Different-Phenotype (%) [6]: 66% | Population Mitotic Cells (%) [6]: 68% | Population Normal (%) [6]: 92% | Population Pyknosed Nuclei (%) [6]: 53% | Population Tubulin-Different-Phenotype (%) [6]: 71% | Total Cell Count [6]: 140 | Population Apoptotic (%) [7]: 60% | Population Fragmented Nuclei (%) [7]: 63% | Population Healthy Nuclei (%) [7]: 3% | Population Hoechst High Intensity Objects (%) [7]: 11% | Population Membrane Permeable-Phenotype (%) [7]: 26% | Population Mitochondria Different-Phenotype (%) [7]: 5% | Population Mitotic Cells (%) [7]: 39% | Population Normal (%) [7]: 88% | Population Pyknosed Nuclei (%) [7]: 32% | Population Tubulin-Different-Phenotype (%) [7]: 10% | Total Cell Count [7]: 639 | Population Apoptotic (%) [8]: 88% | Population Fragmented Nuclei (%) [8]: 29% | Population Healthy Nuclei (%) [8]: 4% | Population Hoechst High Intensity Objects (%) [8]: 10% | Population Membrane Permeable-Phenotype (%) [8]: 11% | Population Mitochondria Different-Phenotype (%) [8]: 33% | Population Mitotic Cells (%) [8]: 12% | Population Normal (%) [8]: 89% | Population Pyknosed Nuclei (%) [8]: 66% | Population Tubulin-Different-Phenotype (%) [8]: 88% | Total Cell Count [8]: 249 | Population Apoptotic (%) [9]: 54% | Population Fragmented Nuclei (%) [9]: 15% | Population Healthy Nuclei (%) [9]: 47% | Population Hoechst High Intensity Objects (%) [9]: 17% | Population Membrane Permeable-Phenotype (%) [9]: 7% | Population Mitochondria Different-Phenotype (%) [9]: 58% | Population Mitotic Cells (%) [9]: 45% | Population Normal (%) [9]: 82% | Population Pyknosed Nuclei (%) [9]: 37% | Population Tubulin-Different-Phenotype (%) [9]: 79% | Total Cell Count [9]: 417 | Population Apoptotic (%) [10]: 28% | Population Fragmented Nuclei (%) [10]: 9% | Population Healthy Nuclei (%) [10]: 61% | Population Hoechst High Intensity Objects (%) [10]: 5% | Population Membrane Permeable-Phenotype (%) [10]: 12% | Population Mitochondria Different-Phenotype (%) [10]: 32% | Population Mitotic Cells (%) [10]: 71% | Population Normal (%) [10]: 94% | Population Pyknosed Nuclei (%) [10]: 29% | Population Tubulin-Different-Phenotype (%) [10]: 64% | Total Cell Count [10]: 226 | Population Apoptotic (%) [11]: 69% | Population Fragmented Nuclei (%) [11]: 67% | Population Healthy Nuclei (%) [11]: 3% | Population Hoechst High Intensity Objects (%) [11]: 11% | Population Membrane Permeable-Phenotype (%) [11]: 31% | Population Mitochondria Different-Phenotype (%) [11]: 0% | Population Mitotic Cells (%) [11]: 30% | Population Normal (%) [11]: 88% | Population Pyknosed Nuclei (%) [11]: 29% | Population Tubulin-Different-Phenotype (%) [11]: 0% | Total Cell Count [11]: 663 | Population Apoptotic (%) [12]: 87% | Population Fragmented Nuclei (%) [12]: 36% | Population Healthy Nuclei (%) [12]: 19% | Population Hoechst High Intensity Objects (%) [12]: 9% | Population Membrane Permeable-Phenotype (%) [12]: 6% | Population Mitochondria Different-Phenotype (%) [12]: 65% | Population Mitotic Cells (%) [12]: 12% | Population Normal (%) [12]: 90% | Population Pyknosed Nuclei (%) [12]: 44% | Population Tubulin-Different-Phenotype (%) [12]: 93% | Total Cell Count [12]: 253

Reference: ChEMBL document CHEMBL4689842, “EUbOPEN Chemogenomics Library wave 1” (2021)
